Source: ChEMBL document CHEMBL1914372, “Synthesis and preliminary biological evaluation of novel N-(3-aryl-1,2,4-triazol-5-yl) cinnamamide derivatives as potential antimycobacterial agents: an operational Topliss Tree approach” (Bioorg Med Chem Lett, 2011)
Converted amounts (≈) assume the structure as drawn.

How the values were obtained:
[1] = Cytotoxicity against african green monkey Vero C1008 cells after 72 hrs by MTT assay; type: cell-based; conditions: chlorocebus sabaeus
In short: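 Mammalian VERO C1008 cells were exposed to the compounds in microtitre plates, viability was read by MTT assay, and CC50 values were determined.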

[2] = test system: Mycobacterium tuberculosis; test: Antimycobacterial activity against Mycobacterium tuberculosis H37Rv after 7 days by resazurin based microdilution assay; type: functional; conditions: 168 h
In short: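 M. tuberculosis H37Rv in resazurin microtitre assay (REMA) with two-fold serial dilutions of compound; isoniazid as reference drug. MIC taken as lowest concentration giving complete inhibition, read visually by colour change (blue stays blue without growth, turns pink with growth).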

SMILES | CC50 at 72 h [1] [µM] | MIC [2] [µM]
O=C(/C=C/c1ccccc1)Nc1nnc(-c2ccccc2)[nH]1 | 1570 | 86.2 (≈ 25 µg/mL)
O=C(/C=C/c1ccc(Cl)cc1)Nc1nnc(-c2ccccc2)[nH]1 | 1620 | 92.6 (≈ 30.1 µg/mL)
COc1ccc(/C=C/C(=O)Nc2nnc(-c3ccccc3)[nH]2)cc1 | 1280 | 39.1 (≈ 12.5 µg/mL)
Cc1ccc(/C=C/C(=O)Nc2nnc(-c3ccccc3)[nH]2)cc1 | 1760 | 82.2 (≈ 25 µg/mL)
O=C(/C=C/c1ccc(O)cc1)Nc1nnc(-c2ccccc2)[nH]1 | 1850 | 40.8 (≈ 12.5 µg/mL)
Nc1ccc(/C=C/C(=O)Nc2nnc(-c3ccccc3)[nH]2)cc1 | 1910 | 20.5 (≈ 6.26 µg/mL)
O=C(/C=C/c1ccc2c(c1)COC2)Nc1nnc(-c2ccccc2)[nH]1 | 1820 | 18.8 (≈ 6.25 µg/mL)
COc1ccc(/C=C/C(=O)Nc2nnc(-c3ccccc3)[nH]2)cc1OC | 1210 | 4.6 (≈ 1.61 µg/mL)
O=C(/C=C/c1cccc(Cl)c1)Nc1nnc(-c2ccccc2)[nH]1 | 1470 | 38.6 (≈ 12.5 µg/mL)
O=C(/C=C/c1cccc([N+](=O)[O-])c1)Nc1nnc(-c2ccccc2)[nH]1 | 1990 | 9.7 (≈ 3.25 µg/mL)
O=C(/C=C/c1ccco1)Nc1nnc(-c2ccccc2)[nH]1 | 2180 | 11.6 (≈ 3.25 µg/mL)
O=C(/C=C/c1ccc([N+](=O)[O-])s1)Nc1nnc(-c2ccccc2)[nH]1 | 1670 | 4.8 (≈ 1.64 µg/mL)
C=C(C)COc1ccc(/C=C/C(=O)Nc2nnc(-c3ccccc3)[nH]2)cc1 | 1420 | 9 (≈ 3.24 µg/mL)
O=C(/C=C/c1ccc(OC(F)(F)F)cc1)Nc1nnc(-c2ccccc2)[nH]1 | 1560 | 8.6 (≈ 3.22 µg/mL)
NNC(=O)c1ccncc1 [ISONIAZID] | 1460 | 1.8 (≈ 0.247 µg/mL)
